The subject of data set [1] is Peritoneal macrophage. The data set can be described thus: Antiinflammatory activity in C57BL/6 mouse primary peritoneal macrophages assessed as inhibition of LPS-induced TNFalpha production at 10 uM preincubated for 30 mins followed by LPS stimulation and measured after 24 hrs by sandwich ELISA. It counts as functional, cell-based. In a few lines:
(§1)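 Thioglycollate-elicited mouse peritoneal macrophages in RPMI-1640/10% FBS. Compound pretreatment for 30 min (10 μM for single-point screening, graded concentrations for dose-response), then 0.5 μg/mL LPS for 24 h. TNF-α and IL-6 in culture medium measured by sandwich ELISA and normalized to total protein in cell lysates; n = 3.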
A general note: ELISA stands for enzyme-linked immunosorbent assay.

In data set [2] the test system is Peritoneal macrophage. The data set can be described thus: Antiinflammatory activity in C57BL/6 mouse primary peritoneal macrophages assessed as inhibition of LPS-induced IL-6 production at 10 uM preincubated for 30 mins followed by LPS stimulation and measured after 24 hrs by sandwich ELISA. It counts as functional, cell-based. In a few lines:
as §1

The test system of data set [3] is Peritoneal macrophage. Briefly: Antiinflammatory activity in C57BL/6 mouse primary peritoneal macrophages assessed as inhibition of LPS-induced TNFalpha production at 10 uM preincubated for 30 mins followed by LPS stimulation and measured after 24 hrs by sandwich ELISA relative to control. It counts as functional. Particulars: C57BL/6, Peritoneal macrophage. In a few lines: as §1

The nature of data set [4]: Stability of compound in pH 7.4 phosphate buffer at 20 uM measured up to 25 mins by UV-VIS spectroscopy. The class given is physicochemical. The following applies: pH 7.4, 25 min.
The test system of data set [5] is Peritoneal macrophage. Briefly: Antiinflammatory activity in C57BL/6 mouse primary peritoneal macrophages assessed as inhibition of LPS-induced IL-6 production at 10 uM preincubated for 30 mins followed by LPS stimulation and measured after 24 hrs by sandwich ELISA relative to control. The class given is functional. The following applies: C57BL/6, Peritoneal macrophage. The gist of the method:
as §1

Data set [6] deals with Peritoneal macrophage. Briefly: Antiinflammatory activity in C57BL/6 mouse primary peritoneal macrophages assessed as inhibition of LPS-induced TNFalpha production preincubated for 30 mins followed by LPS stimulation and measured after 24 hrs by sandwich ELISA. The class given is functional, cell-based. The gist of the method: as §1
Data set [7] relates to Peritoneal macrophage. Briefly: Antiinflammatory activity in C57BL/6 mouse primary peritoneal macrophages assessed as inhibition of LPS-induced IL-6 production preincubated for 30 mins followed by LPS stimulation and measured after 24 hrs by sandwich ELISA. The class given is functional, cell-based. In a few lines: as §1

Active and inactive are the calls of the source. The calls are words filed in the database; no cut-off is given here. Bounds are passed on as bounds.

Among the data in ChEMBL document CHEMBL4396951, “Optimization and anti-inflammatory evaluation of methyl gallate derivatives as a myeloid differentiation protein 2 inhibitor” (Bioorg Med Chem, 2019) are inhibition and Stability values, retold here.

The inhibition is the change of the read-out against control, counted positive when it falls.

With `CN1CCN(c2ccc(NC(=O)c3cc(O)c(O)c(O)c3)cc2)CC1`, the inhibition entry in the data set with Peritoneal macrophage [1] and in the data set with Peritoneal macrophage [2] was “Active” in each case.

`COc1ccc(/C=C/C(=O)Nc2ccc3c(c2)CCC3)cc1O`: the inhibition result in the data set with Peritoneal macrophage [1] and in the data set with Peritoneal macrophage [2] was “Active” throughout.

Consider `O=C(/C=C/c1cccc(OC(F)(F)F)c1)Nc1ccc2c(c1)CCC2`, for which the inhibition entry in the data set on Peritoneal macrophage [1] and with Peritoneal macrophage [2] was “Active” each time.

In the case of `O=C(Nc1ccc2c(c1)CCC2)c1cc2ccccc2[nH]1`, the inhibition entry with Peritoneal macrophage [1] and with Peritoneal macrophage [2] was “Active” throughout.

For `CCOc1ccc(NC(=O)c2cc(O)c(O)c(O)c2)cc1`, the inhibition result with Peritoneal macrophage [1] and with Peritoneal macrophage [2] was “Active” throughout.

With `O=C(Nc1ccccc1)c1cc(O)c(O)c(O)c1`, the inhibition entry in the data set on Peritoneal macrophage [1] and in the data set on Peritoneal macrophage [2] was “Active” throughout.

On to `COc1ccc(NC(=O)c2cc(O)c(O)c(O)c2)cc1`, for which the inhibition result in the data set with Peritoneal macrophage [1] and in the data set on Peritoneal macrophage [2] was “Active” each time.

On to `O=C(Nc1ccc2c(c1)CCC2)c1ccccc1C(F)(F)F`, for which the inhibition result in the data set with Peritoneal macrophage [1] and with Peritoneal macrophage [2] was “Active” throughout.

Consider `CN(C)c1ccccc1C(=O)Nc1ccc2c(c1)CCC2`, for which the inhibition entry with Peritoneal macrophage [1] and with Peritoneal macrophage [2] was “Active” throughout. The inhibition at 10 µM with Peritoneal macrophage [3] and with Peritoneal macrophage [5] was above 50% throughout. Moreover, in data set [4], the Stability entry is recorded as “Stable”. Besides, the inhibition entry with Peritoneal macrophage [6] and in the data set with Peritoneal macrophage [7] was “Dose-dependent effect” throughout.

With `O=C(Nc1ccc2c(c1)CCC2)c1c(Cl)cccc1Cl`, the inhibition result in the data set with Peritoneal macrophage [1] and in the data set with Peritoneal macrophage [2] was “Active” throughout.

`COc1cc(NC(=O)c2cc(O)c(O)c(O)c2)cc(OC)c1`: the inhibition result in the data set with Peritoneal macrophage [1] and in the data set on Peritoneal macrophage [2] was “Active” in each case.

As to `O=C(Nc1ccc(F)cc1)c1cc(O)c(O)c(O)c1`, the inhibition result with Peritoneal macrophage [1] and in the data set with Peritoneal macrophage [2] was “Active” throughout.

For `CC(=O)N1CCc2cc(NC(=O)c3cc(O)c(O)c(O)c3)ccc21`, the inhibition entry with Peritoneal macrophage [1] and in the data set on Peritoneal macrophage [2] was “Active” in each case.

With `COc1cc(/C=C/C(=O)Nc2ccc3c(c2)CCC3)cc(OC)c1O`, the inhibition result in the data set with Peritoneal macrophage [1] and in the data set on Peritoneal macrophage [2] was “Active” in each case.

As to `O=C(Nc1ccc2c(c1)CCC2)c1cccc(N2CCCC2)c1`, the inhibition entry in the data set on Peritoneal macrophage [1] and in the data set on Peritoneal macrophage [2] was “Active” in each case.

Consider `CC(=O)Nc1ccc(C(=O)Nc2ccc3c(c2)CCC3)cc1`, for which the inhibition entry with Peritoneal macrophage [1] and in the data set on Peritoneal macrophage [2] was “Active” each time.

`O=C(Nc1ccc2cc[nH]c2c1)c1cc(O)c(O)c(O)c1`: the inhibition entry in the data set on Peritoneal macrophage [1] and with Peritoneal macrophage [2] was “Active” each time.

Consider `COc1ccc(OC)c(/C=C/C(=O)Nc2ccc3c(c2)CCC3)c1`, for which the inhibition entry in the data set on Peritoneal macrophage [1] and with Peritoneal macrophage [2] was “Active” in each case.

As to `O=C(Nc1ccc(N2CCOCC2)cc1)c1cc(O)c(O)c(O)c1`, the inhibition result in the data set on Peritoneal macrophage [1] and with Peritoneal macrophage [2] was “Active” in each case.

As for `Cc1ccc(C(=O)Nc2ccc3c(c2)CCC3)s1`, the inhibition result in the data set on Peritoneal macrophage [1] and in the data set on Peritoneal macrophage [2] was “Active” throughout.

`CCN(CC)c1ccc(C(=O)Nc2ccc3c(c2)CCC3)cc1`: the inhibition entry in the data set with Peritoneal macrophage [1] and with Peritoneal macrophage [2] was “Active” each time.

Regarding `O=C(Cc1ccc([N+](=O)[O-])cc1[N+](=O)[O-])Nc1ccc2c(c1)CCC2`, the inhibition entry in the data set with Peritoneal macrophage [1] and in the data set with Peritoneal macrophage [2] was “Active” throughout.

Turning to `O=C(/C=C/c1ccccc1C(F)(F)F)Nc1ccc2c(c1)CCC2`, the inhibition entry in the data set with Peritoneal macrophage [1] and in the data set with Peritoneal macrophage [2] was “Active” in each case.

With `COc1ccc(/C=C/C(=O)Nc2ccc3c(c2)CCC3)cc1OC`, the inhibition entry in the data set with Peritoneal macrophage [1] and in the data set with Peritoneal macrophage [2] was “Active” in each case.

Regarding `Cc1ncsc1C(=O)Nc1ccc2c(c1)CCC2`, the inhibition entry in the data set on Peritoneal macrophage [1] and in the data set with Peritoneal macrophage [2] was “Active” each time.

As to `O=C(NCc1ccccc1)c1cc(O)c(O)c(O)c1`, the inhibition result with Peritoneal macrophage [1] and with Peritoneal macrophage [2] was “Active” in each case.

Consider `COc1ccccc1CNC(=O)c1cc(O)c(O)c(O)c1`, for which the inhibition entry with Peritoneal macrophage [1] and in the data set with Peritoneal macrophage [2] was “Active” in each case.

Regarding `COc1cc(/C=C/C(=O)Nc2ccc3c(c2)CCC3)cc(OC)c1OC`, the inhibition result with Peritoneal macrophage [1] and with Peritoneal macrophage [2] was “Active” each time.

As for `COc1ccc(CNC(=O)c2cc(O)c(O)c(O)c2)cc1OC`, the inhibition result in the data set with Peritoneal macrophage [1] and in the data set with Peritoneal macrophage [2] was “Active” each time.

For `O=C(Nc1ccc2c(c1)CCC2)c1cc(Cl)nc(Cl)c1`, the inhibition result in the data set on Peritoneal macrophage [1] and with Peritoneal macrophage [2] was “Active” throughout.

As for `CN1CCN(Cc2ccc(NC(=O)c3cc(O)c(O)c(O)c3)cc2)CC1`, the inhibition entry in the data set with Peritoneal macrophage [1] and in the data set with Peritoneal macrophage [2] was “Active” throughout.

With `COc1cc(CC(=O)Nc2ccc3c(c2)CCC3)cc(OC)c1`, the inhibition entry in the data set on Peritoneal macrophage [1] and in the data set on Peritoneal macrophage [2] was “Active” throughout.

Consider `CN(C)c1cccc(C(=O)Nc2ccc3c(c2)CCC3)c1`, for which the inhibition result in the data set with Peritoneal macrophage [1] and with Peritoneal macrophage [2] was “Active” in each case.

For `O=C(Cc1cccc2ccccc12)Nc1ccc2c(c1)CCC2`, the inhibition entry in the data set with Peritoneal macrophage [1] and with Peritoneal macrophage [2] was “Active” in each case. Moreover, the inhibition at 10 µM in the data set with Peritoneal macrophage [3] and with Peritoneal macrophage [5] was above 50% each time. Besides, in data set [4], the Stability result was “Stable”. The inhibition entry in the data set with Peritoneal macrophage [6] and with Peritoneal macrophage [7] was “Dose-dependent effect” in each case.

Consider `COc1ccc2cc(C(=O)Nc3ccc4c(c3)CCC4)[nH]c2c1`, for which the inhibition result in the data set with Peritoneal macrophage [1] and with Peritoneal macrophage [2] was “Active” throughout. Moreover, the inhibition at 10 µM with Peritoneal macrophage [3] and with Peritoneal macrophage [5] was above 50% throughout. Further, in data set [4], the Stability result is reported as “Stable”. Also, the inhibition entry in the data set on Peritoneal macrophage [6] and with Peritoneal macrophage [7] was “Dose-dependent effect” each time.

As for `O=C(CCCc1c[nH]c2ccccc12)Nc1ccc2c(c1)CCC2`, the inhibition result in the data set on Peritoneal macrophage [1] and in the data set on Peritoneal macrophage [2] was “Active” throughout.

Turning to `O=C(Nc1ccc2c(c1)CCC2)c1cccc(N2CCOCC2)c1`, the inhibition result with Peritoneal macrophage [1] and in the data set with Peritoneal macrophage [2] was “Active” each time.

For the molecule `O=C(Nc1ccc2c(c1)CCC2)c1ccc(Cl)c([N+](=O)[O-])c1`, the inhibition entry in the data set with Peritoneal macrophage [1] and with Peritoneal macrophage [2] was “Active” in each case.
